Calls of active or inactive are those of the source. No cut-off for these calls is given here.
Tests used:
[1] = test system: MCF7; assay: Induction of apoptosis in human MCF7 cells assessed as downregulation of Bcl-2 expression level measured after 72 hrs by Western blot analysis; assay type: functional, cell-based; details: dose 0.05-0.5 µM
Outline: (§1)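 MCF-7 cells (1 × 10^5 per flask) were treated at 0.05, 0.1 and 0.5 µM for 48 and 72 h; vehicle was 0.1% v/v ethanol. Lysis was in RIPA buffer with protease and phosphatase inhibitors. Equal protein (BCA) was run on 12% SDS-PAGE and blotted for Mcl-1, Bcl-2 and survivin, with GAPDH as loading control and ECL detection. Three independent experiments.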

[2] = test system: MCF7; assay: Induction of apoptosis in human MCF7 cells assessed as downregulation of Mcl-1 expression level measured after 72 hrs by Western blot analysis; assay type: functional, cell-based; details: dose 0.05-0.5 µM; outline: as §1
[3] = test system: MCF7; assay: Induction of apoptosis in human MCF7 cells assessed as total apoptotic cells at 0.1 uM after 48 hrs by Annexin V-FITC and propidium iodide staining based flow cytometry (reference value: 10 %); assay type: functional
Outline: (§2)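 MCF-7 cells were seeded at 1 × 10^5 cells/mL and treated for 48 h at 0.01, 0.1 and 1 µM; vehicle was 0.1% v/v ethanol. Annexin V staining was done on ice in the dark for 30 min in HEPES/NaCl/CaCl2 binding buffer, followed by PI. Flow cytometry scored early apoptotic (Annexin V+/PI−) and late apoptotic (Annexin V+/PI+) cells; total apoptotic is Annexin V-positive cells.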

[4] = test system: MCF7; assay: Cell cycle arrest in human MCF7 cells assessed as accumulation at G2/M phase at 1 uM measured after 24 hrs by PI staining based flow cytometry analysis (reference value: 24 %); assay type: functional
Outline: (§3)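 Cells (1 × 10^5/well) were treated at 1 µM for 24, 48 and 72 h; vehicle was 0.1% v/v ethanol. Cells were trypsinised, fixed in ice-cold 70% ethanol overnight at −20 °C, then stained with PI (50 µg/mL) plus DNase-free RNase A (50 µg/mL) at 37 °C for 30 min. DNA content of 10,000 cells per group was read by flow cytometry at 488 nm.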

[5] = test system: HT-29; assay: Cell cycle arrest in human HT-29 cells assessed as accumulation at G2/M phase at 1 uM measured after 48 hrs by PI staining based flow cytometry analysis (reference value: 11 %); assay type: functional; outline: as §3
[6] = test system: MCF7; assay: Induction of apoptosis in human MCF7 cells assessed as downregulation of Bcl-2 expression level measured after 48 hrs by Western blot analysis; assay type: functional, cell-based; details: dose 0.05-0.5 µM; outline: as §1
[7] = test system: MCF7; assay: Induction of apoptosis in human MCF7 cells assessed as late apoptotic cells after 48 hrs by Annexin V-FITC and propidium iodide staining based flow cytometry; assay type: functional, cell-based; details: dose 10-1000 nM; outline: as §2
[8] = test system: HT-29; assay: Induction of apoptosis in human HT29 cells assessed as cell apoptosis at 1 uM after 24 hrs by Annexin V-FITC and propidium iodide staining based flow cytometry; assay type: functional
Outline: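 HT-29 cells were treated at 1 µM for 24, 48 and 72 h against an untreated control. Cells were stained with Annexin V in binding buffer (HEPES pH 7.4, NaCl, CaCl2) for 30 min on ice in the dark, washed, resuspended in PI-containing buffer and read at once by flow cytometry. Quadrants: early apoptotic, late apoptotic, necrotic (Annexin V−/PI+).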

[9] = test system: MCF7; assay: Induction of apoptosis in human MCF7 cells assessed as downregulation of survivin expression level at 0.05 to 0.5 uM after 48 to 72 hrs by Western blot analysis; assay type: functional, cell-based; details: dose 0.05-0.5 µM, time 48-72 hrs; outline: as §1
[10] = test system: MCF7; assay: Cell cycle arrest in human MCF7 cells assessed as accumulation at sub-G1 phase at 1 uM measured after 72 hrs by PI staining based flow cytometry analysis; assay type: functional; outline: as §3
[11] = target: T1, Tubulin (Homo sapiens) (UniProt P68371+Q9H4B7+P0DPH7+P68366+Q13509+Q71U36+P04350+Q3ZCM7+P07437+P68363+Q9BQE3+Q6PEY2+Q13885+Q9BVA1+Q9BUF5); assay: Induction of microtubule depolymerization in human MCF7 cells assessed as induction of cell rounding at 100 nM for 5 hrs by immunofluorescence staining based confocal microscopic analysis
Outline: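 MCF-7 cells were seeded at 1 × 10^5 cells/mL on chamber slides and treated at 0.01, 0.05 and 0.1 µM. Controls were vehicle (1% v/v ethanol), CA-4 (0.01 µM) and paclitaxel (1 µM). Cells were fixed and stained with anti-α-tubulin-FITC (DM1A) and Alexa Fluor 488, then counterstained with DAPI. Imaging was by confocal microscopy over three separate experiments.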

[12] = test system: MCF7; assay: Induction of apoptosis in human MCF7 cells assessed as total apoptotic cells at 0.01 uM after 48 hrs by Annexin V-FITC and propidium iodide staining based flow cytometry (reference value: 10 %); assay type: functional; outline: as §2
[13] = test system: MCF7; assay: Induction of apoptosis in human MCF7 cells assessed as total apoptotic cells at 1 uM after 48 hrs by Annexin V-FITC and propidium iodide staining based flow cytometry (reference value: 10 %); assay type: functional; outline: as §2
[14] = test system: MCF7; assay: Induction of apoptosis in human MCF7 cells assessed as early apoptotic cells after 48 hrs by Annexin V-FITC and propidium iodide staining based flow cytometry; assay type: functional, cell-based; details: dose 10-1000 nM; outline: as §2
[15] = target: T1, Tubulin (Homo sapiens); assay: Binding affinity to tubulin in human MCF7 cells assessed as inhibition of tubulin-EBI adduct formation preincubated for 2 hrs followed by EBI addition and measured after 1.5 hrs by Western blotting analysis; assay type: cell-based; details: time 3.5 hrs
Outline: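 MCF-7 cells (5 × 10^4/well) were incubated overnight, then given vehicle (0.1% v/v ethanol) or compound at 10 µM for 2 h. Selected wells then received EBI (100 µM) for 1.5 h. Cells were washed in ice-cold PBS, lysed in Laemmli buffer and run on SDS-PAGE. Blots were probed for β-tubulin and the β-tubulin–EBI adduct, with GAPDH as loading control. Three independent experiments.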

[16] = test system: HEK-293T; assay: Antiproliferative activity against human HEK293T cells assessed as reduction in cell viability after 72 hrs by alamar blue assay; assay type: cell-based
Outline: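 Cells seeded at 5 x 10^3/well (MCF-7) or 1 x 10^4/well (HT-29, HEK-293T) and treated after 24 h with serial dilutions (0.001-100 µM) in 1% v/v ethanol vehicle. Alamar Blue 10% v/v added at 72 h, then 3-5 h at 37 °C in the dark; fluorescence ex 530/em 590 nm. Viability relative to vehicle; IC50 from dose-response curves; mean of three experiments in triplicate.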

[17] = test system: MCF7; assay: Induction of apoptosis in human MCF7 cells assessed as downregulation of Mcl-1 expression level measured after 48 hrs by Western blot analysis; assay type: functional, cell-based; details: dose 0.05-0.5 µM; outline: as §1
[18] = test system: HT-29; assay: Cell cycle arrest in human HT-29 cells assessed as accumulation at G2/M phase at 1 uM measured after 24 hrs by PI staining based flow cytometry analysis (reference value: 11 %); assay type: functional; outline: as §3
[19] = test system: HT-29; assay: Antiangiogenic activity in human HT29 cells assessed as reduction in IL-1beta secretion at 5 uM after 24 hrs by ELISA; assay type: functional, cell-based
Outline: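 HT-29 cells at 5 x 10^4 per well, cultured 24 h and then exposed to 5 µM compound. Conditioned medium collected on ice and stored at -80 °C. Cytokines and angiogenic, vascular-injury and chemokine factors measured by multiplex panels with overnight supernatant incubation (Angiogenesis Panel 1 and Vascular Injury Panel 2 same day). Medium undiluted except 1:4 for Vascular Injury Panel 2. Secretion normalised to lysate protein by BCA.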

[20] = test system: HT-29; assay: Cell cycle arrest in human HT-29 cells assessed as accumulation at sub-G1 phase at 1 uM measured after 48 hrs by PI staining based flow cytometry analysis (reference value: 2.5 %); assay type: functional; outline: as §3

Structure (SMILES): COc1ccc([C@H]2[C@H](O)C(=O)N2c2cc(OC)c(OC)c(OC)c2)cc1F
- Activity [1]: Dose-dependent effect
- Activity [2]: Dose-dependent effect
- Activity [3]: 20%
- Activity [4]: 66%
- Activity [5]: 57%
- Activity [6]: Dose-dependent effect
- Activity [7]: Dose-dependent effect
- Activity [8]: 21%
- Activity [9]: Active
- Activity [10]: 15%
- Activity [11]: Active
- Activity [12]: 13%
- Activity [13]: 35%
- Activity [14]: Dose-dependent effect
- Activity [15]: Active
- IC50 [16]: > 50 µM
- Activity [17]: Dose-dependent effect
- Activity [18]: 52%
- Activity [19]: inactive
- Activity [20]: 11%

Reference: ChEMBL document CHEMBL4680165, “β-Lactams with antiproliferative and antiapoptotic activity in breast and chemoresistant colon cancer cells” (Eur J Med Chem, 2020)
